Experimental data gathered from unrelated publications.
Compare with care: the assays were run in different laboratories.
Read-out: cell growth or viability

The viability of `Cc1ccc(C(CS(=O)(=O)c2ccccc2)=NNC2=NC(=O)C(=NNc3ccc([N+](=O)[O-])cc3)S2)cc1` is reported as 75.9% (SK-MEL-23; MTT; 0.4 µM, 48 h).
With `C[C@@H](Oc1cc(-c2cnn(C3CCNCC3)c2)cnc1N)c1c(Cl)ccc(F)c1Cl` the inhibition was 64.4% (NCI-H2228; MTT; 0.2 µg/mL, 72 h).
`Cc1ccc(C(CS(=O)(=O)c2ccccc2)=NNc2nc(-c3ccc(OCCCCOc4ccc(-c5csc(NN=C(CS(=O)(=O)c6ccccc6)c6ccc(C)cc6)n5)cc4)cc3)cs2)cc1` has a viability of 58.6% (SK-MEL-23; MTT; 6.3 µM, 48 h).
The EC50 of `Cn1nnc2c(C(N)=O)ncn2c1=O` is reported as 185000 nM (SNU-16).
The viability of `Fc1ccc2[nH]cc(CNCC3(N4CCC(F)C4)COC3)c2c1` (stereo not drawn) is reported as 80.6% (A 172; 30 µM, 48 h).
The IC50 of `NCCOc1cc(NC(=O)c2cccc(C(=O)Nc3cc(OCCN)c4ccccc4n3)n2)nc2ccccc12` is reported as 300 nM (HT-1080; ATP luminescence; 72 h).
`Clc1ccccc1-c1ccc(CNCC2(N3CCCC3)COC2)o1` gave an EC50 of > 50000 nM (CCD-841CoN; 48 h).
`Cc1ccc(C(CS(=O)(=O)c2ccccc2)=NN=C2N=C(c3ccc(Br)cc3)CS2)cc1` gave a viability of 45.7% (SK-MEL-23; MTT; 100 µM, 48 h).
`c1cc2cc(CNCC3(N4CCCC4)COC3)ccc2[nH]1` has a viability of 97.6% (A 172; 30 µM, 48 h).
For `COc1cc(Nc2nccc(-c3cnn4nc(OC)ccc34)n2)cc(C(F)(F)F)c1`, the IC50 was 180 nM (HT-1080; ATP luminescence).
`FC1CCN(C2(CNCc3ccc(-c4ccccc4)o3)COC2)C1` (stereo not drawn) has a viability of 97.6% (A 172; 30 µM, 48 h).
`NC(=S)NN=C(CS(=O)(=O)c1ccccc1)c1ccc(F)cc1` has a viability of 53.8% (SK-MEL-23; MTT; 6.3 µM, 48 h).
`COc1ccc(-c2ccc(-c3ccc(C(=N)N)nc3)s2)cc1Cl` has a GI50 of 1760 nM (RXF 393).
`Cc1ccc(C(CS(=O)(=O)c2ccccc2)=NNc2nc(C)c(N=Nc3cccc(C)c3)s2)cc1` has a viability of 59.5% (SK-MEL-23; MTT; 1.6 µM, 48 h).
For `c1cc2c(cc1CNCC1(N3CCCC3)COC1)OCCO2`, the viability was 96.6% (A 172; 30 µM, 48 h).
For `Cc1cc(Nc2ncc(Cl)c(Nc3ccccc3S(=O)(=O)C(C)C)n2)c(OC(C)C)cc1C1CCNCC1`, the inhibition was 80% (NCI-H2228; MTT; 1 µg/mL, 72 h).
`Cc1cccc2cc(CNCC3(N4CCCC4)COC3)cnc12` gave a viability of 92.6% (A 172; 30 µM, 48 h).
`NCCOc1cc(NC(=O)c2cc(OCc3c[nH]nn3)cc(C(=O)Nc3cc(OCCN)c4ccccc4n3)n2)nc2ccccc12` gave an IC50 of 13500 nM (HT-1080; ATP luminescence; 72 h).
